# b-catenin transl – beta-catenin nuclear translocation modulation; HeLa beta-catenin nuclear translocation, immunofluorescence imaging; nuclear translocation activity, % at 5 µM; 190,000 compounds, 0.3% hits;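 active = nuclear translocation activity above 50% at 5 µM, with a well cell count of 50 or more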;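 also: per-cell ratio of nuclear to cytoplasmic median beta-catenin stain intensity; plate controls were DMSO negative control for no effect and GSK-3 inhibitor IX positive control for full effect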
#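 Technique: fluorescence imaging of beta-catenin antibody stain plus DAPI / Material: human HeLa cell line / Incubation: compound treatment 24 h, 37°C, 5% CO2 / Read-out basis: % activation of per-cell nuclear versus cytoplasmic median beta-catenin signal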
# MT stabilizer – stabilizes microtubules in HeLa cells. HeLa tubulin immunostaining HCS, 24 h; share of cells brighter than vehicle mean+2SD. % tubulin-high responders, % at 10 µM. AID 2205. 200,000 compounds, 0.83% hits;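 active = plate Z-score above 3 for both tubulin-high and condensed-nucleus cell shares, with cell loss under 80%, at 10 µM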;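 also: anti alpha tubulin signal scored within the nucleus-defined area of each cell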
# Ba/F3 V617F tox – reduce viability of Ba/F3 cells dependent on JAK2V617F | AID 1446 | Ba/F3 EpoR-JAK2V617F viability, ATP luminescence | inhibition, % at 5.6 µM | 220,000 compounds, 1.1% hits;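 active = inhibition above the campaign mean plus 3 SD over all tested compounds, cut at about 24% in these data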;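 also: cytokine-independent growth of Ba/F3 cells driven by EpoR plus mutant JAK2; 0% = DMSO-treated cells and 100% = JAK inhibitor I control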
# Lmaj promast – Leishmania major promastigote growth inhibition; Leishmania major promastigotes, resazurin fluorescence viability; AID 1063; inhibition, % at 10 µM; 200,000 compounds, 9% hits; in the data active = inhibition above about 50%;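 also: promastigotes grown with compound for 44 hours at 28 °C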
# BaF3 parental – counter-screen for JAK2V617F inhibitors: parental Ba/F3 viability inhibitors. CellTiter-Glo ATP luminescence. inhibition, % at 5.6 µM. 220,000 compounds, 1.1% hits. AID 1486;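 active = inhibition above a per-campaign cutoff, the mean inhibition of all tested compounds plus 3 SD, cut at about 27% in these data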;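 also: 0% = DMSO wells and 100% = JAK Inhibitor I control wells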
# APP transl inh – APP translation inhibition; SH-SY5Y APP 5'UTR-luciferase reporter, luminescence; 190,000 compounds, 0.82% hits; inhibition, % at 2 µM; AID 1285;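 active = inhibition above a set limit, derived from the sample mean plus 3 SD, cut at about 45% in these data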
# The depositor's hits bear a star; / = no result shown. Hits are enriched below; roughly 9.6% of the tested compounds scored in any of these assays.
SMILES,b-catenin transl,MT stabilizer,Ba/F3 V617F tox,Lmaj promast,BaF3 parental,APP transl inh
CCn1c(O)c(N=NC(=O)Cn2ccc(C(F)(F)F)n2)c2ccccc21,-0.6,5.5,2.2,67.0*,4.2,18.2
Cc1cc(N/N=C/c2ccc([N+](=O)[O-])o2)nc2ccccc12,2.3,2.9,3.3,83.4*,2.5,4.3
CN(C)C(=O)c1ccc(OCC(F)(F)F)nc1,-4.0,/,-1.1,/,-3.1,/
Cc1ccc(S(=O)(=O)N/N=C\C=C\c2ccccc2)cc1,-1.3,2.9,1.1,83.4*,2.5,-18.7
CCOC(=O)N1CCN(Cc2ccc(O)c3ncccc23)CC1,2.1,2.5,3.3,0.4,6.6,11.3
O=C(Nc1nc(-c2ccc(Cl)s2)cs1)c1cccs1,-8.5,5.7,-3.9,6.6,0.9,-66.3
C/C(=N\Nc1ccc2nncn2n1)c1cccs1,-3.9,/,-2.7,/,2.8,/
COc1c(Br)cc(Br)cc1/C=N/NC(=O)c1ccncc1,-0.5,2.2,0.2,6.6,5.2,3.3
C=C(C)COc1ccc(-c2ncncc2Oc2ccc(OC)cc2)c(O)c1,0.9,3.1,4.3,65.6*,6.5,7.0
O=S(=O)(c1ccc(-c2nnc(SCc3nnc(-c4ccccc4)o3)o2)cc1)N1CCCC1,-2.1,3.6,4.0,99.8*,2.0,-7.0
CCC(C)N(C)Cc1cccc(C2(O)CCN(S(=O)(=O)c3ccc(F)cc3)CC2)c1 (centres undefined),0.1,2.1,2.4,99.9*,10.2,4.3
COc1ccc(NC(=O)c2cccc(S(=O)(=O)N(C)c3ccccc3)c2)cn1,-0.9,1.6,-3.3,72.0*,0.0,0.0
Cc1cccc(C)c1NC(=O)CN(c1ccccn1)S(=O)(=O)c1ccccc1,-0.8,3.7,0.7,6.2,3.0,-13.3
COc1ccc(C(=O)NCC(=O)OCC(=O)N2N=C(c3ccc(Cl)cc3)CC2c2ccco2)cc1OC (centres undefined),1.6,4.0,-1.6,12.7,1.0,-21.2
C/C(=N\NC(=O)c1nn(C)cc1Br)c1cccc(NC(=O)c2ccncc2)c1,-1.1,1.3,-0.1,63.4*,8.2,-33.0
O=C1CCCc2oc3c(cc(NS(=O)(=O)c4ccc5c6c(cccc46)C(=O)N5)c4ccccc43)c21,2.1,/,5.8,/,-3.0,/
CCCC/C(=N\NC(=O)c1ccc(Br)o1)c1ccccc1,/,3.3,0.9,89.3*,4.6,-9.3
O=C(/C=C/c1cccs1)N1CCN(c2ccc(O)cc2)CC1,1.5,2.8,6.2,75.7*,5.9,-1.4
CCCCn1nnc(NC(=O)c2ccc(-c3cccc([N+](=O)[O-])c3)o2)n1,-0.2,4.5,0.1,55.6*,2.9,-5.4
N#C/C(=C\c1ccc([N+](=O)[O-])o1)C(=O)Nc1ccc(F)cc1,3.9,6.2,-0.5,2.8,6.8,43.2
Cc1snc(SCC(=O)c2ccc(Cl)cc2)c1C#N,-3.3,3.1,-4.8,99.4*,0.1,-100.9
O=C(NCc1ccc(Cl)cc1)C1CCCN(S(=O)(=O)c2cnc[nH]2)C1 (centres undefined),/,1.7,-3.5,-5.3,1.2,-12.2
CC(=O)Nc1cccc(-c2csc(Nc3ccc(Cl)cn3)n2)c1,4.7,2.4,0.7,39.8,3.2,-182.1
CN(Cc1ccccc1)C(=O)c1ccc([N+](=O)[O-])o1,0.9,6.7,4.1,86.0*,1.5,-9.3
COc1cccc(OCC(O)CN2CCC(CN3C(=O)c4cccc5cccc(c45)C3=O)CC2)c1 (centres undefined),/,4.8,9.9,87.4*,17.7,20.6
Cc1ccccc1OCCCC(=O)NCc1ccco1,0.5,1.1,0.1,-1.5,2.4,-1.1
N=c1c2c(-c3ccccc3)c(-c3ccccc3)n(Cc3ccco3)c2ncn1CCO,-3.7,3.2,3.5,100.4*,2.5,44.0
COCCn1nnnc1CN1CCSCC1,-1.7,3.5,-4.0,-5.0,1.9,12.3
Cc1onc(-c2ccccc2Cl)c1C(=O)N/N=C(\N)COc1ccc(Cl)cc1,2.6,2.5,-4.5,84.0*,0.3,-3.8
COc1ccc(NC(=O)CN2CCN(C3c4ccccc4-c4ccccc43)CC2)c(OC)c1,0.1,4.9,1.7,44.0,3.5,2.4

# Screening results (PubChem BioAssay)
